Holding throughout (format): functional, cell-based
One assay has as its system MCF7. Put plainly: Cytotoxicity against human MCF7 cells after 48 hrs by MTT assay. The conditions noted are these: MCF7, 48 h. The method, boiled down:
(§1)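 MTT assay; cells grown in RPMI-1640 or DMEM with 10% FBS, 37 °C, 5% CO2. Adherent cells allowed to attach 12 h before dosing; suspension cells seeded just before dosing at 1 × 10^5 cells/mL. Exposure at 0.1, 1, 10, 100 and 500 μM in triplicate for 48 h. 5-fluorouracil and doxorubicin as positive controls. IC50 by Reed and Muench method.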

Assay [1] is described as follows: Cytotoxicity against multidrug-resistant human MCF7/ADR cells after 48 hrs by MTT assay. The conditions noted are these: NCI/ADR-RES. The procedure, abridged: as §1
The next assay concerns KB. Put plainly: Cytotoxicity against human KB cells after 48 hrs by MTT assay. The procedure, abridged: as §1
The nature of assay [2]: Cytotoxicity against human KB/VCR cells after 48 hrs by MTT assay. The procedure, abridged: as §1
Another assay concerns SMMC-7721. Put plainly: Cytotoxicity against human SMMC7721 cells after 48 hrs by MTT assay. The note with it: SMMC-7721, 48 h. The method, boiled down: as §1
The next assay deals with K562. The experiment in a line: Cytotoxicity against human K562 cells after 48 hrs by MTT assay. The note with it: K562, 48 h. The method, boiled down:
as §1

In another assay the test system is RAW264.7. Put plainly: Antiinflammatory activity in mouse RAW264.7 cells assessed as inhibition of LPS-induced nitric oxide production pretreated for 2 hrs before LPS challenge measured after 18 hrs by Griess method. The method, boiled down:
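RAW 264.7 mouse macrophages in RPMI 1640 with 10% heat-inactivated FBS, penicillin/streptomycin, 37 °C, 5% CO2. Seeded 1 × 10^5 per well, 24 h, then pretreated 2 h with compounds at 40, 20, 10, 5, 2.5 μM (DMSO ≤0.1% final). LPS 2 μg/mL for 18 h. Supernatant nitrite read with Griess reagent at 540 nm against NaNO2 standard curve; n = 4; IC50.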

Consider `C[C@@H]([C@@H](O)[C@H](O)[C@H](O)C(C)(C)O)[C@@H]1CC[C@]2(C)C3=CC[C@H]4C(C)(C)C(=O)CC[C@]4(C)[C@H]3CC[C@@]12C`, for which the IC50 stood at 17.1 µM in the assay with MCF7; 22.6 µM in assay [1]; 10.2 µM with KB; 32.1 µM in assay [2]; 19.4 µM with SMMC-7721; 11.2 µM in the assay with K562.
In the case of `C=C1[C@@H]([C@@]2(C)C=CC(=O)C(C)(C)[C@@H]2CC(=O)OC)[C@H](OC(C)=O)[C@H](OC(C)=O)[C@@]2(C)[C@H](C3=CCOC3=O)C[C@H]3O[C@]132`, the IC50 (in the assay with MCF7; in assay [1]; in the assay with KB; in assay [2]; in the assay on SMMC-7721; with K562) was more than 50 µM in each case. The IC50 with RAW264.7 was found to be 20.9 µM.
Regarding `C=C1[C@@H]([C@@]2(C)C=CC(=O)C(C)(C)[C@@H]2CC(=O)OC)[C@@H](OC(C)=O)[C@H](OC(C)=O)[C@@]2(C)[C@H](C3=CC(O)OC3=O)C[C@H]3O[C@]132` (stereo partly specified), the IC50 in the assay on RAW264.7 is 41.4 µM.
Turning to `C=C1[C@@H]([C@@]2(C)C=CC(=O)C(C)(C)[C@@H]2CC(=O)OC)[C@@H](OC(C)=O)[C@H](OC(C)=O)[C@@]2(C)[C@H](C3=CC(=O)OC3O)C[C@H]3O[C@]132` (stereo partly specified), in the assay on RAW264.7, the IC50 was 38.9 µM.
As to `C[C@@H]1C[C@H]2[C@@H]3CCC4=CC(=O)C=C[C@]4(C)[C@@]3(F)[C@@H](O)C[C@]2(C)[C@@]1(O)C(=O)CO` [DEXAMETHASONE], the IC50 in the assay with RAW264.7 was 0.98 µM.
With `COc1cccc2c1C(=O)c1c(O)c3c(c(O)c1C2=O)C[C@@](O)(C(=O)CO)C[C@@H]3O[C@H]1C[C@H](N)[C@H](O)[C@H](C)O1` [DOXORUBICIN], the IC50 in assay [1] is more than 50 µM; in assay [2], 0.45 µM.
Consider `O=c1[nH]cc(F)c(=O)[nH]1` [FLUOROURACIL], for which the IC50 was more than 100 µM in the assay on MCF7; more than 100 µM in assay [1]; 6.8 µM with KB; 33.4 µM in assay [2]; more than 100 µM in the assay on SMMC-7721; 2.1 µM with K562.
Consider `CC(C)(O)[C@@H]1OC[C@H]([C@@H]2CC=C3[C@]4(C)C(=O)C[C@H]5C(C)(C)C(=O)C=C[C@]5(C)[C@H]4[C@H](O)C[C@]32C)C[C@H]1O` [TOONACILIATAVARIN A], for which the IC50 (in the assay with MCF7; in assay [1]; in the assay with KB; in assay [2]; with SMMC-7721; in the assay on K562) was more than 50 µM each time. Also, the IC50 with RAW264.7 was 9.4 µM.
As to `CC(=O)O[C@@H]1C[C@H]2C(C)(C)C(=O)C=C[C@]2(C)[C@H]2[C@H](O)C[C@]3(C)C(=CC[C@H]3[C@H]3CO[C@@H](C(C)(C)O)[C@H](O)C3)[C@@]21C` [TOONACILIATAVARIN B], the IC50 (with MCF7; in assay [1]; in the assay on KB; in assay [2]; in the assay with SMMC-7721; in the assay on K562) was more than 50 µM each time. Also, the IC50 with RAW264.7 amounted to 7.9 µM.
On to `CC(=O)O[C@@H]1C[C@H]2C(C)(C)C(=O)C=C[C@]2(C)[C@H]2[C@H](O)C[C@]3(C)C(=CC[C@H]3[C@H]3COC(C)(C)[C@@H](O)[C@H](O)C3)[C@@]21C` [TOONACILIATAVARIN C], for which the IC50 (in the assay with MCF7; in assay [1]; in the assay on KB; in assay [2]; in the assay with SMMC-7721; in the assay with K562) was more than 50 µM throughout. Also, the IC50 in the assay with RAW264.7 was found to be 11 µM.
Regarding `CC1(C)OC[C@H]([C@@H]2CC[C@]3(C)C4=CC[C@H]5C(C)(C)[C@@H](O)CC[C@]5(C)[C@H]4CC[C@@]23C)C[C@@H](O)[C@@H]1O` [TOONACILIATAVARIN D], the IC50 in the assay with MCF7 was more than 50 µM; in assay [1], more than 50 µM; with KB, 39.5 µM; in assay [2] it was more than 50 µM; in the assay with SMMC-7721 it was 31.4 µM; in the assay on K562, 43.1 µM. The IC50 with RAW264.7 is 33.4 µM.
Regarding `CC1(C)C(=O)C=C[C@]2(C)C3=CC[C@@]4(C)[C@H](C5=CC(=O)OC5O)C[C@H]5O[C@]54[C@]3(C)C(=O)C[C@@H]12` (stereo partly specified) [TOONACILIATAVARIN F], the IC50 (with MCF7; in assay [1]; in the assay on KB; in assay [2]; in the assay on SMMC-7721; with K562) was more than 50 µM each time. Also, the concentration for half-maximal inhibition (IC50) in the assay with RAW264.7 worked out at 28.8 µM.
For the compound `CC1(C)C(=O)C=C[C@]2(C)C3=CC[C@@]4(C)[C@H](C5=CC(O)OC5=O)C[C@H]5O[C@]54[C@]3(C)C(=O)C[C@@H]12` (stereo partly specified) [TOONACILIATAVARIN G], the IC50 (in the assay with MCF7; in assay [1]; with KB; in assay [2]; in the assay with SMMC-7721; with K562) was more than 50 µM in each case. Also, in the assay on RAW264.7, the concentration for half-maximal inhibition (IC50) turned out to be 15.2 µM.

For the origin of these results see ChEMBL document CHEMBL2034944, “Cytotoxic and anti-inflammatory triterpenoids from Toona ciliata” (J Nat Prod, 2012).
